The source made the active and inactive calls. The calls are words filed in the database; no cut-off is given here.
Legend:
[1] = molecular target: Leucine--tRNA ligase, cytoplasmic (Homo sapiens) (UniProt Q9P2J5); test: Inhibition of LRS-mediated mTORC1 activation in HEK293 cells assessed as decrease in leucine-induced S6K phosphorylation at T389 at 200 uM treated prior to leucine induction measured after 10 mins by Western blot method; format: cell-based
Summary of the method: (§1)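 HEK293 cells were pretreated at one fixed level: test agents at 200 μM, rapamycin at 100 nM or leucinol at 800 μM. mTORC1 was then activated by adding leucine for 10 min. Lysates were Western blotted for phospho-S6K, total S6K, LRS, mTOR and phospho-mTOR.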

[2] = molecular target: Leucine--tRNA ligase, cytoplasmic (Homo sapiens) (UniProt Q9P2J5); test: Inhibition of LRS-mediated mTORC1 activation in HEK293 cells assessed as decrease in leucine-induced S6K phosphorylation at T389 at 100 uM treated prior to leucine induction measured after 10 mins by Western blot method; format: cell-based
Summary of the method: (§2)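 Dose-dependent series in HEK293 cells. Compounds were given as pretreatment at several concentrations, then leucine was added for 10 min to activate mTORC1. Western blots were probed for phospho-S6K, S6K, LRS, mTOR and phospho-mTOR.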

[3] = tested on: HEK293; test: Effect on S6K expression in HEK293 cells at 20 to 200 uM treated prior to leucine addition measured after 10 mins by Western blot method; format: functional, cell-based; conditions: Homo sapiens; summary of the method: as §2
[4] = tested on: HEK293; test: Effect on LRS expression in HEK293 cells at 20 to 200 uM treated prior to leucine addition measured after 10 mins by Western blot method; format: functional, cell-based; conditions: Homo sapiens; summary of the method: as §2
[5] = tested on: HEK293; test: Effect on mTOR expression in HEK293 cells at 20 to 200 uM treated prior to leucine addition measured after 10 mins by Western blot method; format: functional, cell-based; conditions: Homo sapiens; summary of the method: as §2
[6] = molecular target: Serine/threonine-protein kinase mTOR (Homo sapiens) (UniProt P42345); test: Inhibition of mTOR phosphorylation in HEK293 cells at 20 to 200 uM treated prior to leucine addition measured after 10 mins by Western blot method; format: cell-based; summary of the method: as §2
[7] = molecular target: Leucine--tRNA ligase, cytoplasmic (Homo sapiens) (UniProt Q9P2J5); test: Inhibition of LRS aminooleucylation in HEK293 cells assessed as residual activity; format: cell-based
[8] = tested on: A549; test: Cytotoxicity against human A549 cells assessed as growth inhibition after 72 hrs by SRB assay; format: functional, cell-based; conditions: A549, 72 h
Summary of the method: (§3)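 Growth-inhibition IC50 values in a panel of cancer lines: A549 (lung), HCT116 (colon), K562 (leukemia), MDA-MB-231 (breast), SK-Hep-1 (liver) and SNU638 (stomach), plus MRC5 (described as normal lung epithelial cells). Etoposide was run in parallel as the positive control.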

[9] = tested on: HCT-116; test: Cytotoxicity against human HCT116 cells assessed as growth inhibition after 72 hrs by SRB assay; format: functional, cell-based; conditions: HCT-116, 72 h; summary of the method: as §3
[10] = tested on: K562; test: Cytotoxicity against human K562 cells assessed as growth inhibition after 72 hrs by SRB assay; format: functional, cell-based; conditions: K562, 72 h; summary of the method: as §3
[11] = tested on: MDA-MB-231; test: Cytotoxicity against human MDA-MB-231 cells assessed as growth inhibition after 72 hrs by SRB assay; format: functional, cell-based; conditions: MDA-MB-231, 72 h; summary of the method: as §3
[12] = tested on: SK-HEP1; test: Cytotoxicity against human SKHEP1 cells assessed as growth inhibition after 72 hrs by SRB assay; format: functional, cell-based; conditions: SK-HEP1, 72 h; summary of the method: as §3
[13] = tested on: SNU-638; test: Cytotoxicity against human SNU638 cells assessed as growth inhibition after 72 hrs by SRB assay; format: functional, cell-based; conditions: SNU-638, 72 h; summary of the method: as §3
[14] = tested on: MRC5; test: Cytotoxicity against human MRC5 cells assessed as growth inhibition after 72 hrs by SRB assay; format: cell-based; conditions: MRC5, 72 h; summary of the method: as §3
[15] = tested on: HEK293; test: Effect on S6K expression in HEK293 cells at 200 uM treated prior to leucine addition measured after 10 mins by Western blot method; format: functional, cell-based; conditions: Homo sapiens; summary of the method: as §1
[16] = tested on: HEK293; test: Effect on LRS expression in HEK293 cells at 200 uM treated prior to leucine addition measured after 10 mins by Western blot method; format: functional, cell-based; conditions: Homo sapiens; summary of the method: as §1
[17] = tested on: HEK293; test: Effect on mTOR expression in HEK293 cells at 200 uM treated prior to leucine addition measured after 10 mins by Western blot method; format: functional, cell-based; conditions: Homo sapiens; summary of the method: as §1
[18] = molecular target: Serine/threonine-protein kinase mTOR (Homo sapiens) (UniProt P42345); test: Inhibition of mTOR phosphorylation in HEK293 cells at 200 uM treated prior to leucine addition measured after 10 mins by Western blot method; format: cell-based; summary of the method: as §1
[19] = molecular target: Leucine--tRNA ligase, cytoplasmic (Homo sapiens) (UniProt Q9P2J5); test: Inhibition of LRS-mediated mTORC1 activation in HEK293 cells assessed as decrease in leucine-induced S6K phosphorylation at T389 treated prior to leucine induction measured after 10 mins by Western blot method; format: cell-based; summary of the method: as §2
[20] = molecular target: Leucine--tRNA ligase, cytoplasmic (Homo sapiens) (UniProt Q9P2J5); test: Inhibition of LRS-mediated mTORC1 activation in HEK293 cells assessed as decrease in leucine-induced S6K phosphorylation at T389 at 100 nM treated prior to leucine induction measured after 10 mins by Western blot method; format: cell-based; summary of the method: as §1
[21] = molecular target: Leucine--tRNA ligase, cytoplasmic (Homo sapiens) (UniProt Q9P2J5); test: Inhibition of LRS-mediated mTORC1 activation in HEK293 cells assessed as decrease in leucine-induced S6K phosphorylation at T389 at 800 uM treated prior to leucine induction measured after 10 mins by Western blot method; format: cell-based; summary of the method: as §1

Chain of Leucine--tRNA ligase, cytoplasmic (Homo sapiens) (Q9P2J5 whole entry, looked up): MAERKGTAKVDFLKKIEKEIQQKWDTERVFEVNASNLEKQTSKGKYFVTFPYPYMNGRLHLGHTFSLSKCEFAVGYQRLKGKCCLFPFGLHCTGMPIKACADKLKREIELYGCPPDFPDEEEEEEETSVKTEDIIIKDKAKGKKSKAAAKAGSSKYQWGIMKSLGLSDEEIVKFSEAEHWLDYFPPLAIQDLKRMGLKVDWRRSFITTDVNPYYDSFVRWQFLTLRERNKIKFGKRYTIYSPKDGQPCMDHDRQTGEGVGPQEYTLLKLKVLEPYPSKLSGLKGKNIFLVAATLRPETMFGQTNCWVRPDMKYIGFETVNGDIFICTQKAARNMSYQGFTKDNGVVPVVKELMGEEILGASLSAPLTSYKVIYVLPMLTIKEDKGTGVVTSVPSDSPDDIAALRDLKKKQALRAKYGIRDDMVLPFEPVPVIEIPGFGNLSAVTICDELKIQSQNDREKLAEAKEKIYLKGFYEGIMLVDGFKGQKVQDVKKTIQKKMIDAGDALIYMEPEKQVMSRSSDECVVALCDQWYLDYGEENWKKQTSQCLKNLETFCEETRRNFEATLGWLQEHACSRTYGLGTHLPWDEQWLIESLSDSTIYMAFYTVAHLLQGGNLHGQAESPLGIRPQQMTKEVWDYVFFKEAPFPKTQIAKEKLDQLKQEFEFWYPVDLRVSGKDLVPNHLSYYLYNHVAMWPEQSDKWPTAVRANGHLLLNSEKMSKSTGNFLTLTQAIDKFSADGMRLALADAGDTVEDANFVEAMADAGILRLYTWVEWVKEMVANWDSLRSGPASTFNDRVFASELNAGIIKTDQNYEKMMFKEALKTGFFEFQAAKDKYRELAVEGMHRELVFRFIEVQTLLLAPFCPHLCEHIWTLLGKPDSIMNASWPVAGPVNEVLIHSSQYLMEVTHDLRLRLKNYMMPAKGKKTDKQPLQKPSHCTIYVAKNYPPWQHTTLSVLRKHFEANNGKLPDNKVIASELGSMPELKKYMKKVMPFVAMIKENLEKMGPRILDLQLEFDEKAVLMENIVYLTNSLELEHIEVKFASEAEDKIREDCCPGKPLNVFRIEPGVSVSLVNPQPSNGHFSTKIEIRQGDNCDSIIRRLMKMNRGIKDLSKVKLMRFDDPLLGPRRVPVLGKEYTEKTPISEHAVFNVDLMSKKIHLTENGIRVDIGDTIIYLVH

Structure (SMILES) | inhibition [1] | inhibition [6] | inhibition [18] | Activity [3] | Activity [4] | Activity [5] | IC50 [8] [µM] | IC50 [9] [µM] | IC50 [10] [µM] | IC50 [11] [µM] | IC50 [12] [µM] | IC50 [13] [µM] | IC50 [14] [µM] | Activity [15] | Activity [16] | Activity [17] | also measured
COc1cc2ncnc(Nc3ccc(F)c(Cl)c3)c2cc1OCCOS(=O)(=O)NC(=O)[C@@H](N)CC(C)C | inactive | – | inactive | – | – | – | – | – | – | – | – | – | – | inactive | inactive | inactive | –
CO[C@H]1C[C@@H]2CC[C@@H](C)[C@@](O)(O2)C(=O)C(=O)N2CCCC[C@H]2C(=O)O[C@H]([C@H](C)C[C@@H]2CC[C@@H](O)[C@H](OC)C2)CC(=O)[C@H](C)/C=C(\C)[C@@H](O)[C@@H](OC)C(=O)[C@H](C)C[C@H](C)/C=C/C=C/C=C/1C | – | – | – | – | – | – | – | – | – | – | – | – | – | – | – | – | inhibition [20]: Active
COc1cc2ncnc(Nc3ccc(F)c(Cl)c3)c2cc1OCCOS(=O)(=O)NC(=O)[C@@H](O)CC(C)C | inactive | – | inactive | – | – | – | – | – | – | – | – | – | – | inactive | inactive | inactive | –
COc1cc2ncnc(Nc3ccc(F)c(Cl)c3)c2cc1OS(=O)(=O)NC(=O)[C@@H](O)CC(C)C | Active | inactive | – | inactive | inactive | inactive | 4.38 | 4.04 | 4.1 | 6.23 | 3.3 | 4.94 | 18.8 | – | – | – | inhibition [19]: Dose-dependent effect; Activity [7]: > 70%
COc1cc2ncnc(Nc3ccc(F)c(Cl)c3)c2cc1OS(=O)(=O)NC(=O)[C@@H](N)CC(C)C | Active | – | inactive | – | – | – | – | – | – | – | – | – | – | inactive | inactive | inactive | –
CC(C)C[C@H](N)CO | – | – | – | – | – | – | – | – | – | – | – | – | – | – | – | – | inhibition [21]: Active

The next lines start with results.

inhibition [1] | inhibition [6] | inhibition [18] | Structure (SMILES) | Activity [3] | Activity [4] | Activity [5] | IC50 [8] [µM] | IC50 [9] [µM] | IC50 [10] [µM] | IC50 [11] [µM] | IC50 [12] [µM] | IC50 [13] [µM] | IC50 [14] [µM] | Activity [15] | Activity [16] | Activity [17] | also measured
Active | inactive | – | COc1cc2ncnc(Nc3ccc(F)c(Cl)c3)c2cc1OCCNC(=O)[C@@H](N)CC(C)C | inactive | inactive | inactive | 2.79 | 4.24 | 3.83 | 4.59 | 2.21 | 2.97 | > 20 | – | – | – | inhibition [2]: inactive; Activity [7]: > 70%
inactive | – | inactive | COc1cc2ncnc(Nc3ccc(F)c(Cl)c3)c2cc1OC(=O)[C@@H](O)CC(C)C | – | – | – | – | – | – | – | – | – | – | inactive | inactive | inactive | –
– | inactive | – | COc1cc2ncnc(Nc3ccc(F)c(Cl)c3)c2cc1OCCOC(=O)[C@@H](O)CC(C)C | inactive | inactive | inactive | 3.16 | 3.12 | 3.89 | 2.05 | 1.39 | 3.41 | 1.12 | – | – | – | inhibition [19]: Dose-dependent effect; Activity [7]: > 70%
Active | – | inactive | COc1cc2ncnc(Nc3ccc(F)c(Cl)c3)c2cc1OCCNC(=O)[C@@H](O)CC(C)C | – | – | – | – | – | – | – | – | – | – | inactive | inactive | inactive | –
Active | inactive | – | COc1cc2ncnc(Nc3ccc(F)c(Cl)c3)c2cc1OCCOC(=O)[C@@H](N)CC(C)C | inactive | inactive | inactive | 3.59 | 3.97 | 4.01 | 3.65 | 1.94 | 3.86 | 1.87 | – | – | – | inhibition [2]: Active
inactive | – | inactive | COc1cc2ncnc(Nc3ccc(F)c(Cl)c3)c2cc1OC(=O)[C@@H](N)CC(C)C | – | – | – | – | – | – | – | – | – | – | inactive | inactive | inactive | –

Source: ChEMBL document CHEMBL4229473, “Discovery of novel leucyladenylate sulfamate surrogates as leucyl-tRNA synthetase (LRS)-targeted mammalian target of rapamycin complex 1 (mTORC1) inhibitors” (Bioorg Med Chem, 2018)
